Data on 13 compounds can be found in ChEMBL document CHEMBL1126910, “18F-labeled benzamides for studying the dopamine D2 receptor with positron emission tomography” (J Med Chem, 1993).

Molecules are shown by their SMILES.

The term Ki denotes the dissociation constant of the complex between target and ligand, obtained from inhibition or displacement. For orientation: logP means a log measure of how a compound divides between an organic and an aqueous phase. Read a low logP as lower lipophilicity.

Data set [1] has as its target Serotonin 2 (5-HT2) receptor (Rattus norvegicus, UniProt P30994+P08909+P14842). Description: In vitro binding affinity on 5-hydroxytryptamine 2 receptor is inhibition of binding of [125I]- I-LSD to P11 cells. A digest of the protocol: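 Competition binding on membranes from P11 cells (pituitary tumor 7315A line, 5-HT2 without D2 or other serotonin subtypes); 0.4–0.5 nM [125I]I-LSD in 50 mM Tris-HCl pH 7.4; 1 μM ketanserin defines nonspecific; 37 °C, 60 min; filtration, gamma counting. IC50 from curve fitting, Ki by Cheng–Prusoff.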

The target of data set [2] is D(2) dopamine receptor (Rattus norvegicus, UniProt P61169). The data set can be described thus: Inhibition of [125I]- NCQ 298 binding to D2 receptor of rat striatal tissue. In kind it is tissue-based, Striatum.
D(2) dopamine receptor, sequence (P61169 whole entry): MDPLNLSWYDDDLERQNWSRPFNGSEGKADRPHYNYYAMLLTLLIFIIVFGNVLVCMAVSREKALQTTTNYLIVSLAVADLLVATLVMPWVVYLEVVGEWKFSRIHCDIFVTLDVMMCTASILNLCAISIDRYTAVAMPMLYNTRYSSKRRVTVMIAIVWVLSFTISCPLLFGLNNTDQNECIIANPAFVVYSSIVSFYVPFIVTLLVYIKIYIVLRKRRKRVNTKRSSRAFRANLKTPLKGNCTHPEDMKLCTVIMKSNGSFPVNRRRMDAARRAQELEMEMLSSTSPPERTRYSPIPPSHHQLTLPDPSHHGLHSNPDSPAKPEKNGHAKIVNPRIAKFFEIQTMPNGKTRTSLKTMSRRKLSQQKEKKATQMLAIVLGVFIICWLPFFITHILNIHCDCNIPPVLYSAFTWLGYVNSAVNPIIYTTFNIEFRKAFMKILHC
Data set [3] deals with Rattus norvegicus. Description: In vivo blood concentration of [18F]-labeled compound by rat brain at 30 min. It counts as functional, organism-based. A digest of the protocol:
(§1)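 Sprague–Dawley rats (200–300 g) under ketamine/xylazine anesthesia given 0.5–1.0 mL of 0.9% saline containing 18F-labeled ligand (20–150 μCi) i.v. via femoral vein. Killed by decapitation at set times (5 min to 5 h). A blood sample was taken and gamma-counted, expressed as % ID/g of blood. Mean ± SEM, n = 4-8.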

For data set [4], the system named is Rattus norvegicus. The data set can be described thus: In vivo blood concentration of [18F]-labeled compound by rat brain at 3h. In kind it is functional, organism-based. A digest of the protocol: as §1
Data set [5] concerns Rattus norvegicus. The data set can be described thus: In vivo blood concentration of [18F]-labeled compound by rat brain at 4 hr. It counts as functional, organism-based. A digest of the protocol: as §1
Data set [6] relates to Rattus norvegicus. The data set can be described thus: In vivo blood concentration of [18F]-labeled compound by rat brain at 5 min. It counts as functional, organism-based. A digest of the protocol:
as §1

Data set [7] has as its system Rattus norvegicus. The data set can be described thus: In vivo blood concentration of [18F]-labeled compound by rat brain at 5 hr. In kind it is functional, organism-based. A digest of the protocol: as §1
Data set [8] has as its system Rattus norvegicus. Description: In vivo blood concentration of [18F]-labeled compound by rat brain at 1 hr. In kind it is functional, organism-based. A digest of the protocol: as §1
In data set [9] the test system is Rattus norvegicus. Description: In vivo blood concentration of [18F]-labeled compound by rat brain at 2 hr. In kind it is functional, organism-based. A digest of the protocol:
as §1

In data set [10] the test system is Rattus norvegicus. Description: In vivo brain uptake of [18F]-labeled compound by rat brain at 1 hr. In kind it is functional, organism-based. A digest of the protocol: (§2)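 Sprague–Dawley rats (200–300 g), anesthetized with ketamine/xylazine, received 18F-labeled ligand (20–150 μCi) in 0.5–1.0 mL 0.9% saline i.v. (femoral vein). Decapitated at set intervals from 5 min to 5 h. Whole brain removed, weighed and gamma-counted, expressed as % ID/brain and % ID/g brain. Mean ± SEM, n = 4-8.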

Data set [11] deals with Rattus norvegicus. Description: In vivo brain uptake of [18F]-labeled compound by rat brain at 2 hr. It counts as functional, organism-based. A digest of the protocol: as §2
Data set [12] has as its system Rattus norvegicus. The data set can be described thus: In vivo brain uptake of [18F]-labeled compound by rat brain at 30 min. It counts as functional, organism-based. A digest of the protocol: as §2
Data set [13] deals with Rattus norvegicus. Description: In vivo brain uptake of [18F]-labeled compound by rat brain at 3h. In kind it is functional, organism-based. A digest of the protocol:
as §2

Data set [14] relates to Rattus norvegicus. Description: In vivo brain uptake of [18F]-labeled compound by rat brain at 4 hr. In kind it is functional, organism-based. A digest of the protocol:
as §2

Data set [15] relates to Rattus norvegicus. Description: In vivo brain uptake of [18F]-labeled compound by rat brain at 5 min. It counts as functional, organism-based. A digest of the protocol: as §2
Data set [16] deals with Rattus norvegicus. Description: In vivo brain uptake of [18F]-labeled compound by rat brain at 5 hr. It counts as functional, organism-based. A digest of the protocol:
as §2

Data set [17] concerns the target T1, Adrenergic receptor alpha-2 (Rattus norvegicus, UniProt P22086+P19328+P22909).
T1 sequence (P22086 whole entry): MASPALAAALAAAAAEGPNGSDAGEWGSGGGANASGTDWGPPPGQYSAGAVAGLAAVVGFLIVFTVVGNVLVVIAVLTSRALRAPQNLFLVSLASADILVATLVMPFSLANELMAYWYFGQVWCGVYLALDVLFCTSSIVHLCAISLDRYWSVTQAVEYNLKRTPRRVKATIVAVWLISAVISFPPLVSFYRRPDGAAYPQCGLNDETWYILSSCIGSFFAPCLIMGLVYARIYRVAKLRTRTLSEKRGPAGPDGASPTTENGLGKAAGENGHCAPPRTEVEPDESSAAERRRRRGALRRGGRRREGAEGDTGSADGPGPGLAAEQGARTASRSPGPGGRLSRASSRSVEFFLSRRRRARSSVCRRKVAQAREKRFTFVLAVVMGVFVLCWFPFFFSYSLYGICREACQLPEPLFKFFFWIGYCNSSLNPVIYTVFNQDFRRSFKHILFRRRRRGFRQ
T1 sequence (P19328 whole entry): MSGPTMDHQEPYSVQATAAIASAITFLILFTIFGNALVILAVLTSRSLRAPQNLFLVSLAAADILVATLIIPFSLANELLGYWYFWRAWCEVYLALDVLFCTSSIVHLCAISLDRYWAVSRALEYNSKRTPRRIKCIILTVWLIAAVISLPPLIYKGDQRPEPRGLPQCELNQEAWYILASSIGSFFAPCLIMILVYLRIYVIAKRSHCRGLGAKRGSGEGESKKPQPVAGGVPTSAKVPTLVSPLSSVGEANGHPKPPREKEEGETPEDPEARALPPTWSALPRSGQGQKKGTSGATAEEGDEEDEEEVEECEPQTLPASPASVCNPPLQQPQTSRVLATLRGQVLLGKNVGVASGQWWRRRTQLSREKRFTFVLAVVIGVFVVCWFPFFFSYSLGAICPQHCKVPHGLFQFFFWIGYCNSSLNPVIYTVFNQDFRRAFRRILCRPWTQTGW
T1 sequence (P22909 whole entry): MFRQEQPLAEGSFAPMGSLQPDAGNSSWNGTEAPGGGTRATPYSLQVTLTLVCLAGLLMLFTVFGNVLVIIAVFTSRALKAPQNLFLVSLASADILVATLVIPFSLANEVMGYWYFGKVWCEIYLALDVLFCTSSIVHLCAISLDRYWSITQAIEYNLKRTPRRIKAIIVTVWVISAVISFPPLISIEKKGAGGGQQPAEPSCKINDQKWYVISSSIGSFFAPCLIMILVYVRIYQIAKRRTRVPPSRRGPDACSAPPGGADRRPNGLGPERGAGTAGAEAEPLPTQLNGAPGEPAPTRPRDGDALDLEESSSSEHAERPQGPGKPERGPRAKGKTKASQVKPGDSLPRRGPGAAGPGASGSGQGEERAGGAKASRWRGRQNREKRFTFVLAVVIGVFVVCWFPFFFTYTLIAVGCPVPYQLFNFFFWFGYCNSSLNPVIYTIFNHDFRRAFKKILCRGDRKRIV
Description: In vitro binding affinity on alpha-2 receptor is inhibition of binding of [3H]- rauwolscine to rat cortex. A digest of the protocol: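 Rat cerebral cortex membranes, 2 nM [3H]rauwolscine in 20 mM HEPES pH 7.4, run in triplicate; nonspecific with 10 μM phentolamine; 20 °C, 30 min; glass fiber filtration, liquid scintillation counting. IC50 by curve fitting, converted to Ki via Cheng–Prusoff.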

Data set [18] can be described thus: Partition coefficient (logP). The note with it: C-18 reversed-phase HPLC. It counts as physicochemical. A digest of the protocol: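 Lipophilicity measured as log P by the C-18 reversed-phase HPLC method of Kraak et al.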
Data set [19] deals with D(3) dopamine receptor (Rattus norvegicus). Description: In vitro binding affinity on D3 receptor is inhibition of binding of [125I]- NCQ 298 to Sf9 cells infected with recombinant baculovirus.

`COc1cc(N)c(Cl)cc1C(=O)N[C@@H]1C[C@H]2CCC[C@@H](C1)N2Cc1ccc(F)cc1`: the Ki in data set [1] was 2200 nM; in data set [2], more than 10 nM.
As to `COc1cccc(C(=O)NC2CCN(Cc3ccccc3)CC2)c1OC`, the Ki in data set [2] was found to be 0.63 nM.
Turning to `COc1cc(Br)cc(C(=O)NC2CCN(Cc3ccc(F)cc3)CC2)c1OC`, the Ki in [1] is reported as 94 nM; in data set [17] it was 3000 nM. Also, the ID/g in [3] is 0.036%; in data set [4] it was 0.013%; in data set [5], 0.012%; in data set [6], 0.088%; in data set [7] it was 0.012%; in [8], 0.025%. The ID/g in [9] turned out to be 0.016%; in [10], 0.2%; in data set [11], 0.14%; in data set [12], 0.32%; in data set [13] it was 0.1%; in [14], 0.12%. For the same compound, the ID/g came out at 0.58% in data set [15] and 0.12% in data set [16]. For the same compound, the ID/brain amounted to 0.36% in data set [10]; 0.27% in data set [11]; 0.55% in data set [12]; 0.2% in data set [13]; 0.21% in [14]; 1.12% in data set [15]. Besides, the ID/brain in data set [16] turned out to be 0.2%.
In [2], `COc1cc(Br)cc(C(=O)NC2CC3CCCC(C2)N3Cc2ccccc2)c1OC` (stereo not drawn) yielded a Ki of 0.033 nM.
Turning to `COc1cc(N)c(Cl)cc1C(=O)NC1CCN(Cc2ccc(F)cc2)CC1`, the Ki in data set [1] amounted to 283 nM; in data set [17] it was 1300 nM.
For the compound `COc1cccc(C(=O)NC2CCN(Cc3ccc(F)cc3)CC2)c1OC`, the inhibition constant (Ki) in data set [1] is 1840 nM; in [2], 0.38 nM; in [17], 3000 nM; in [19], 5.91 nM. This compound also showed a logP in data set [18] of 2.83. In addition, the ID/g in data set [3] was determined as 0.066%; in data set [4], 0.017%; in data set [5], 0.01%; in [6], 0.155%; in data set [7] it was 0.012%; in data set [8], 0.043%. Also, the ID/g in data set [9] amounted to 0.029%; in data set [10] it was 0.36%; in data set [11], 0.33%; in data set [12] it was 0.39%; in data set [13], 0.25%; in data set [14] it was 0.11%. The ID/g in [15] came out at 0.81%; in [16], 0.12%. Besides, the ID/brain in [10] worked out at 0.57%; in data set [11], 0.5%; in data set [12], 0.61%; in [13], 0.38%; in data set [14], 0.17%; in data set [15], 1.28%. In data set [16], this compound came in with an ID/brain of 0.19%.
For `COc1cc(Br)cc(C(=O)NC2CC3CCCC(C2)N3Cc2ccc(F)cc2)c1OC` (stereo not drawn), the Ki worked out at 3.1 nM in [1], 0.02 nM in [2] and 1900 nM in data set [17].
Regarding `COc1cc(Br)cc(C(=O)NC2CCN(Cc3ccccc3)CC2)c1OC`, in data set [2], the Ki was 0.31 nM.
On the same count and under the same terms, the value for `COc1cc(N)c(Cl)cc1C(=O)NC1CC2CCCC(C1)N2Cc1ccccc1` (stereo not drawn) was 0.036 nM.
For `COc1cc(N)c(Cl)cc1C(=O)NC1CCN(Cc2ccccc2)CC1` [CLEBOPRIDE], the Ki in [1] was 89 nM; in [17], 600 nM.
On to `COc1cccc(C(=O)NC2CC3CCCC(C2)N3Cc2ccccc2)c1OC` (stereo not drawn), for which the affinity in data set [2], expressed as Ki, was 0.038 nM.
With `CCN1CCC[C@H]1CNC(=O)c1c(O)c(I)cc(OC)c1OC` [IOXIPRIDE], the Ki in data set [19] is 0.16 nM.
Turning to `COc1cccc(C(=O)NC2CC3CCCC(C2)N3Cc2ccc(F)cc2)c1OC` (stereo not drawn), the Ki in [1] is 84 nM; in data set [17], 1300 nM. For the same compound, the logP in [18] amounted to 2.86. For the same compound, the ID/g was found to be 0.089% in [3]; 0.019% in data set [4]; 0.013% in data set [5]; 0.156% in data set [6]; 0.005% in data set [7]; 0.044% in [8]. In addition, the ID/g amounted to 0.024% in data set [9]; 0.23% in [10]; 0.27% in [11]; 0.2% in [12]; 0.23% in data set [13]; 0.22% in data set [14]. In addition, the ID/g in [15] was 0.39%; in [16], 0.14%. The ID/brain is 0.31% in [10]; 0.44% in [11]; 0.35% in [12]; 0.37% in [13]; 0.36% in data set [14]; 0.64% in [15]. Further, the ID/brain in data set [16] was found to be 0.23%.
